Screens deposited in PubChem BioAssay by several laboratories.
Only some compounds are listed: those with a hit (about 4.1% of all), similar ones and a draw of the others.
KCNK3 inh: human KCNK3 channel inhibition, primary screen; B-score at 10 µM; 340,000 compounds, 0.84% hits; CHO-KCNK3 thallium flux, FluxOR fluorescence; active compounds read low; O14649;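 active = B-score under library mean minus 4 SD, starting fluorescence ratio at most library mean plus 5 SD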;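 also: more negative B-score means stronger inhibition of thallium flux through KCNK3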
KCNQ1 pot: human KCNQ1 channel potentiation or activation | CHO-K1 KCNQ1, thallium flux FluxOR fluorescence; active compounds read high | 310,000 compounds, 0.35% hits | AID 2648 | P51787 | B-score at 10 µM;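 active = fluorescence ratio B-score, a plate-corrected score, at least three library SD, with initial intensity B-score within 5 SD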
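Medium – assay buffer, equal DMSO in all wells · Material – CHO-K1 cell line with stable KCNQ1 potassium channel expression · Signal – kinetic FluxOR thallium fluorescence, 10-s 1-Hz baseline, 110-s post-stimulus read · Compound – single concentration per compound, DMSO matched to controls · Schedule – 37 °C overnight plating, 90-min dark dye load, 20-min compound pretreatment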
KCNK9 block: inhibitors of human KCNK9 two-pore domain potassium channel. HEK293 KCNK9, FluxOR thallium flux fluorescence; active compounds read low. Q9NPC2. 310,000 compounds, 1.2% hits. B-score at 10 µM. AID 488922;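 active = ratio B-score over 3 SD below the library mean, with starting fluorescence within 5 SD of its mean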;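 also: negative B-score means less thallium flux so channel inhibition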
hERG protect: compounds protecting human hERG from proarrhythmic drug block. CHO-hERG, FluxOR thallium flux, dofetilide IC70 present. activation (rescue from dofetilide block), less the hit threshold, % at 10 µM. 310,000 compounds, 0.51% hits. AID 1511;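 active = activation above the mean of controls blocked by dofetilide plus 5 SD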;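 also: thallium influx through hERG after potassium depolarization seen as dye fluorescence rise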
KCC2 mod: modulates chloride dependent transport by human KCC2; B-score of Tl+ flux slope (higher = more flux/activation; lower = inhibition) at 10 µM; 190,000 compounds, 2.2% hits; AID 1456; Q9H2X9; KCC2 cells, thallium flux FluoZin-2 fluorescence;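 active = thallium flux slope and its plate-corrected score both differing from the plate sample mean at a set confidence after two filtering rounds, in either direction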;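 also: slope of fluorescence scaled to starting intensity during 10 to 20 s after thallium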
KCNQ1 block: inhibitors of human KCNQ1 potassium channel; P51787; CHO-K1 KCNQ1, FluxOR thallium flux fluorescence; active compounds read high; B-score at 10 µM; 310,000 compounds, 1.3% hits; AID 2642;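 active = compounds whose thallium flux B-score, printed positive for inhibition, exceeds three library SD while starting fluorescence stays within three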;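 also: channel opened by potassium depolarization with thallium stimulus after 20 min compound exposure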
Numbers stand for hits; - = inactive; . = no result shown.

SMILES | KCNK3 inh | KCNQ1 pot | KCNK9 block | hERG protect | KCC2 mod | KCNQ1 block
CCc1ccc2[nH]c(=O)c(CN(CCCN3CCOCC3)C(=O)Nc3cccc(Cl)c3)cc2c1 | - | - | - | - | - | 6
COCc1c(C(=O)N/N=C(/C)c2ccc(OCc3ccccc3)cc2)nnn1-c1nonc1N | - | - | - | - | . | -
COc1ccc(S(=O)(=O)N2CCCCCC2)cc1C(=O)NCc1ccc(C)cc1 | - | . | . | . | . | .
O=[N+]([O-])c1ccccc1CNCCCCCO | - | . | . | . | . | .
CCOc1ccc(OCCNC(=O)c2cc(C3CC3)nc3c2cnn3C(C)C)cc1 | -8.9 | . | . | . | . | .
CC(C)C(NC(=O)c1ccccc1NC(=O)C(C)(C)C)C(=O)N1CCOCC1 (stereo not given) | - | . | . | . | . | .
CCCCCCCCCCC[N+](C)(C)CC/C=C1/c2ccccc2Sc2ccc(Cl)cc21 | - | 9 | - | - | . | -
Cc1cccc(NC(=S)N(C)C)c1C | - | - | - | - | - | -
CCCc1nc(SCC(=O)Nc2cc(Cl)ccc2OC)c2c(=O)n(C)c(=O)n(C)c2n1 | . | 14 | - | - | - | -
CCn1c(=O)c(-[n+]2ccccc2)c(O)c2ccccc21 | - | - | - | 8.3 | . | -
COCCNC(=O)C(c1ccc(C)o1)N(Cc1ccc(OC)cc1)C(=O)Cn1nnc2ccccc21 (stereo not given) | - | - | - | 6.5 | - | -
COc1ccc([N+](=O)[O-])cc1NC(=O)C(C)OC(=O)CSC(C)C(=O)Nc1cc(C)on1 (stereo not given) | - | - | - | - | . | -
N#CCCN(C(=O)COC(=O)CCN=C1NS(=O)(=O)c2ccccc21)c1ccc(F)cc1 | - | - | - | - | . | -
O=C(C/C=N/OCc1ccc(Cl)cc1Cl)c1ccccc1 | - | - | - | - | - | -
O=C(Cc1ccccc1)Nc1cccc([N+](=O)[O-])c1 | - | - | - | - | - | -
Cc1cc(N2CCN(c3ccccc3)CC2)nc(-c2ccccc2)n1 | - | - | -7.6 | - | - | -
COc1cccc([C@@H]2CC=C(C(=O)O)CN2S(=O)(=O)c2ccc(C)cc2)c1 | - | . | . | . | . | .
COc1cccc2sc(Nc3nc(-c4cc5ccccc5oc4=O)cs3)nc12 | - | - | -7.3 | - | - | -
O=C(NCc1cccc(Br)c1)c1cc(-c2ccccc2)nn1CC1CC(c2cccc([N+](=O)[O-])c2)=NO1 (stereo not given) | - | - | -7.1 | - | . | -
CSc1nc2c(c(=O)[nH]1)C(c1ccccc1Cl)CC(=O)N2 (stereo not given) | - | - | - | 9.7 | - | -
C/C(=N\O)c1ccc(Cl)c(Cl)c1 | . | - | - | - | - | -
CCN(CC(=O)Nc1cc(Cl)ccc1C)C(=O)CCS(=O)(=O)c1ccc(C)cc1 | - | - | - | - | . | -
Cc1cccc(OCCSc2nncn2C)c1 | - | - | - | 9.8 | - | -
Cn1cccc1C(=O)NC(=O)COC(=O)c1ccccc1O | - | - | - | 5.3 | - | -
CCCCC(Sc1nc(N)c(NC(=O)c2ccco2)c(=O)[nH]1)C(=O)O (stereo not given) | - | - | - | - | . | -
SMILES | KCNK3 inh | KCNQ1 pot | KCNK9 block | hERG protect | KCC2 mod | KCNQ1 block
CCOc1ccc(C(c2c(NC(=O)c3ccco3)sc(C)c2C)N2CCOCC2)cc1 (stereo not given) | -10.6 | . | . | . | . | .
COC(=O)C1=C(C)NC(C)=C(C(=O)O[C@@H]2CCCN(Cc3ccccc3)C2)[C@@H]1c1cccc([N+](=O)[O-])c1 | - | - | - | - | . | 7
CCCCC(C(=O)NC(C)(C)C)N(Cc1ccccc1Cl)C(=O)c1snc(C(N)=O)c1N (stereo not given) | - | - | - | - | . | 6
N/C(=N\OC(=O)COc1ccccc1)c1ccncc1 | - | - | - | - | - | -
CCOC(=O)c1sc(N(Cc2ccccc2)C(=O)CSc2ncn[nH]2)nc1C | - | - | - | - | - | -
COc1cccc(/C=N/NC(=S)NC2CC3CCC2C3)c1OC (stereo not given) | - | - | - | - | . | -
CC(=O)Nc1ccc(OC(=O)c2ccc(Br)c([N+](=O)[O-])c2)cc1 | - | - | - | - | - | 7
CCOc1ccc(OCc2cccc(C(=O)Nc3ccc(CN4CCCCC4)cc3)c2)cc1 | - | - | - | - | - | 6
O=c1ccc2cc(S(=O)(=O)N3CCN(c4ccccc4F)CC3)ccc2o1 | - | - | - | - | . | -
